Marks after values point to notes of the source that are not given here.
Columns and labels:
Non-enzymatic stability = format: physicochemical; details: for percent BAPC hydrolysis/cleavage (non-enzymatic) in phosphate buffer: pH 7.4, 48 h
tubulin = experiment: Inhibition of [3H]colchicine binding to tubulin; details: 1.0 μM tubulin, 5.0 μM [3H]colchicine
Summary of the method: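 Incubation was 10 min at 37 °C, when control binding is about 50% complete. Bound ligand was collected on paired filters and scintillation-counted at least 18 h later. Counts were corrected for filter-bound colchicine without tubulin, and percent inhibition was calculated against no-inhibitor controls.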

[1] = test system: A549 human lung cancer cell line; experiment: Differential cytotoxicity
[2] = target: T1, Rat NADPH-cytochrome P450 oxidoreductase (POR) supersomes (Rattus norvegicus, UniProt P00388); experiment: NADPH-cytochrome P450 oxidoreductase cleavage assay; format: in vitro ADME; details: for percent BAPC cleavage by POR: 90 min, anaerobic, 37 °C, NC = no cleavage observed
T1 sequence (P00388 1-678): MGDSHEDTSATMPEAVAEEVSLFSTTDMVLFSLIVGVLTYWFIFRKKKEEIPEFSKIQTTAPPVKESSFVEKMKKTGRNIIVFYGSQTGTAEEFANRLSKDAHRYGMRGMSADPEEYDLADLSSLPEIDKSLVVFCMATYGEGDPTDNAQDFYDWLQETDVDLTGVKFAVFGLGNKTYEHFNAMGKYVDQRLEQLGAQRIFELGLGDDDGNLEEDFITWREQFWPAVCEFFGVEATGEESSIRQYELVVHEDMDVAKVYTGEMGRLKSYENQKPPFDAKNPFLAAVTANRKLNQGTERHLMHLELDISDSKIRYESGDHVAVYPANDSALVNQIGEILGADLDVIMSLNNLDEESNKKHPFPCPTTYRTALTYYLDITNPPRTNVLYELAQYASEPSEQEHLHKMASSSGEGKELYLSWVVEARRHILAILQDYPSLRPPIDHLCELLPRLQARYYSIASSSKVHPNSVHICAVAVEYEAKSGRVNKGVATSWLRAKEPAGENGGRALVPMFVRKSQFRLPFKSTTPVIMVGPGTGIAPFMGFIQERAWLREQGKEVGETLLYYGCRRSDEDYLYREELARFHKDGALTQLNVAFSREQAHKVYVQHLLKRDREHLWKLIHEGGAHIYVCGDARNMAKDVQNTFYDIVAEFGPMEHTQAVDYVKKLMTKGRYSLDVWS

[3] = test system: orthotopic 4T1-luc breast tumors; experiment: In vivo dynamic bioluminescence imaging; design: species or system BALB/c mice; details: 180 mg/kg IP single dose
Summary of the method: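 Cells: 4T1-luc, firefly luciferase-expressing, grown in RPMI1640 with 10% FBS. 10⁶ cells in PBS with 30% Matrigel were implanted into the left upper ventral mammary fat pad of female BALB/cJ mice and grown 11 days to 10–12 mm. Baseline BLI was taken under 2% isoflurane after SC D-luciferin (120 mg/kg). Then a single IP dose of test compound was given (180 mg/kg in DPS, n=3), with vehicle and combretastatin A-4 phosphate (120 mg/kg) controls. Imaging (~20 min) was repeated at 4, 24 and 48 h with fresh luciferin, comparing area under the light-emission curve.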

4T1-luc tumors = experiment: H&E histology of harvested tumors; format: in vivo, BALB/c mice; details: 180 mg/kg IP
Summary of the method: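 4T1-luc orthotopic mammary fat pad tumors in female BALB/cJ mice were dosed once IP with test compound (180 mg/kg in DPS vehicle). Tumors were harvested at 72 h, or after further imaging at 96 h, when survivors were killed by cervical dislocation under isoflurane. They were stained with hematoxylin and eosin. Each tumor's histology was matched to its BLI response.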

Compound: COc1ccc(/C=C\c2cc(OC)c(OC)c(OC)c2)c(OC(C)c2ccc([N+](=O)[O-])s2)c1O (centres unmarked) [compound 38, (Z)-6-Methoxy-2-(1-(5-nitrothiophen-2-yl)ethoxy)-3-(3,4,5-trimethoxystyryl)phenol]
- percent BAPC hydrolysis/cleavage (non-enzymatic) in phosphate buffer (Non-enzymatic stability): 0.5^c %

Compound: COc1cc(/C=C\c2ccc(OC)c3c2OC(C)(c2ccc([N+](=O)[O-])s2)O3)cc(OC)c1OC (centres unmarked) [compound 36, (Z)-4-Methoxy-2-methyl-2-(5-nitrothiophen-2-yl)-7-(3,4,5-trimethoxystyryl)-benzo[d][1,3]dioxole]
- percent BAPC hydrolysis/cleavage (non-enzymatic) in phosphate buffer (Non-enzymatic stability): 0%

Compound: COc1ccc(/C=C\c2cc(OC)c(OC)c(OC)c2)c(OC(C)(C)c2ccc([N+](=O)[O-])s2)c1O [compound 41, (Z)-6-Methoxy-2-((2-(5-nitrothiophen-2-yl)propan-2-yl)oxy)-3-(3,4,5-trimethoxystyryl)phenol]
- spontaneous hydrolysis in pH 7.4 buffer (Non-enzymatic stability; first 150 min): no apparent spontaneous hydrolysis
- hydrolysis in pH 7.4 buffer (Non-enzymatic stability; incubated 24–48 h): mostly hydrolyzed
- percent BAPC hydrolysis/cleavage (non-enzymatic) in phosphate buffer (Non-enzymatic stability): 100%

Compound: COc1ccc(/C=C\c2cc(OC)c(OC)c(OC)c2)cc1O [compound 42, combretastatin A-4]
- inhibition of colchicine binding % inhibition ± SD (tubulin; compound at 1 μM): 84±2%
- inhibition of colchicine binding % inhibition ± SD (tubulin; compound at 5 μM): 97±0.7%

Compound: Br.O=[N+]([O-])c1nccn1CC(O)CNCCBr (centres unmarked) [RB6145]
- hypoxia cytotoxicity ratio (HCR) ([1]; A549, GI50 oxic versus anoxic, drug removal step omitted): >3.7

Compound: COc1ccc(/C=C\c2cc(OC)c(OC)c(OC)c2)c(OCc2ccc([N+](=O)[O-])s2)c1O [compound 37, (Z)-6-Methoxy-2-((5-nitrothiophen-2-yl)methoxy)-3-(3,4,5-trimethoxystyryl)phenol]
- percent BAPC hydrolysis/cleavage (non-enzymatic) in phosphate buffer (Non-enzymatic stability): 0^b %

Compound: COc1cc(/C=C\c2ccc(OC)c(OC(C)c3ccc([N+](=O)[O-])s3)c2O)cc(OC)c1OC (centres unmarked) [compound 40, (Z)-3-Methoxy-2-(1-(5-nitrothiophen-2-yl)ethoxy)-6-(3,4,5-trimethoxystyryl)phenol]
- percent BAPC hydrolysis/cleavage (non-enzymatic) in phosphate buffer (Non-enzymatic stability): 0^c %

Compound: COc1ccc(/C=C\c2cc(OC)c(OC)c(OC)c2)cc1OC(C)(C)c1ccc([N+](=O)[O-])s1 [compound 45, (Z)-2-(2-(2-Methoxy-5-(3,4,5-trimethoxystyryl)phenoxy)propan-2-yl)-5-nitrothiophene]
- percent BAPC cleavage by POR [2]: 25%
- cleavage by POR supersomes ([2]; 24 h, anaerobic conditions): Complete cleavage
- stability in phosphate buffer (Non-enzymatic stability; pH 7.4, 24 h): stable
- decrease in light emission (BLI) ([3]; 4 h, two of three mice): > 80%
- depression of light emission (BLI) ([3]; 24 h, the two responding tumors): > 75%
- light emission (BLI) recovery ([3]; by 48 h, the two responding tumors): substantial recovery
- tumor necrosis (H&E) (4T1-luc tumors; BLI-unresponsive tumor): 47%
- tumor necrosis (H&E) (4T1-luc tumors; tumor showing a strong BLI signal response): 55%

Compound: (Z)-3-Methoxy-2-(2-(5-nitrothiophen-2-yl)propoxy)-6-(3,4,5-trimethoxystyryl)-phenyl-4-methylbenzenesulfonate [compound 23]
- percent BAPC cleavage by POR [2]: 13.5%
- percent BAPC hydrolysis/cleavage (non-enzymatic) in phosphate buffer (Non-enzymatic stability): 0.84%

Compound: COc1cc(/C=C\c2ccc(OC)c(OCc3ccc([N+](=O)[O-])s3)c2O)cc(OC)c1OC [compound 39, (Z)-3-Methoxy-2-((5-nitrothiophen-2-yl)methoxy)-6-(3,4,5-trimethoxystyryl)phenol]
- percent BAPC hydrolysis/cleavage (non-enzymatic) in phosphate buffer (Non-enzymatic stability): 0^b %

Compound: Nc1n[n+]([O-])c2ccccc2[n+]1[O-] [Tirapazamine]
- hypoxia cytotoxicity ratio (HCR) ([1]; assays in which drug was washed out after 4 h): > 62

Compound: COc1cc(/C=C\c2ccc(OC)c3c2OC(c2ccc([N+](=O)[O-])s2)O3)cc(OC)c1OC (centres unmarked) [compound 35, (Z)-4-Methoxy-2-(5-nitrothiophen-2-yl)-7-(3,4,5-trimethoxystyryl)-benzo[d][1,3]dioxole]
- percent BAPC hydrolysis/cleavage (non-enzymatic) in phosphate buffer (Non-enzymatic stability): 0%
